Results from different studies.
Lines come from different studies, so protocols differ.
ADORA1: Adenosine receptor A1 (ADORA1, Homo sapiens, UniProt P30542)
MMP7: Matrilysin (MMP7, Homo sapiens, UniProt P09237)
OTUD6B: Deubiquitinase OTUD6B (OTUD6B, Homo sapiens, UniProt Q8N6M0)

Structure (SMILES)	target	assay	conditions	inhibition [%]
O[C@H]1[C@H](n2cnc3c(NC(C4CCCC4)C4CCCC4)nc(Cl)nc32)[C@H]2C[C@@]2(CSc2ccccc2F)[C@H]1O	ADORA1	ligand displacement, radioligand	10 µM	-6
c1ccc(C(NCCNC(c2ccccc2)c2ccccc2)c2ccccc2)cc1	MMP7	enzyme activity, inhibitor	10 µM	-5
O[C@H]1[C@H](n2cnc3c(NC(C4CCCCC4)C4CCCCC4)nc(Cl)nc32)[C@H]2C[C@@]2(CF)[C@H]1O	ADORA1	ligand displacement, radioligand	10 µM	47
CCOC(=O)c1ccc(OC(=O)CCCCCNC(=N)N)cc1	OTUD6B	enzyme activity, inhibitor	10 µM	3
CCOC(=O)[C@@]12C[C@@H]1[C@@H](n1cnc3c(NC(C4CCCC4)C4CCCC4)nc(Cl)nc31)[C@H](O)[C@@H]2O	ADORA1	ligand displacement, radioligand	10 µM	55
COc1cc(Nc2ncc(F)c(Nc3ccc4c(n3)NC(=O)C(C)(C)O4)n2)cc(OC)c1OC	Serine/threonine-protein kinase 32C (STK32C, Homo sapiens, UniProt Q86UX6)	binding, competition with immobilised ligand	10 µM	0
Cn1cc(-c2cccc(N3CCc4c(sc5c4CC(C)(C)C5)C3=O)c2CO)cc(Nc2ccncn2)c1=O	Inhibitor of nuclear factor kappa-B kinase subunit alpha (CHUK, Homo sapiens, UniProt O15111)	enzyme activity, inhibitor	1 µM	-5
CN(C)C(=O)COC(=O)Cc1ccc(OC(=O)c2ccc(NC(=N)N)cc2)cc1	OTUD6B	enzyme activity, inhibitor	10 µM	1
C[C@H](C(=O)N[C@H]1COc2ccccc2[C@@H]1S(C)(=O)=O)c1ccc(F)cc1	MMP7	enzyme activity, inhibitor	10 µM	-6
C#Cc1n[nH]c2c(-c3cn([C@@H](C)c4ccccc4)c(=O)[nH]c3=O)cc(F)cc12	Tyrosine-protein kinase receptor UFO (AXL, Homo sapiens, UniProt P30530)	enzyme activity, inhibitor	0.1 µM	41.4
O[C@H]1[C@H](n2cnc3c(NC(C4CCCCC4)C4CCCCC4)nc(Cl)nc32)[C@H]2C[C@@]2(CCl)[C@H]1O	ADORA1	ligand displacement, radioligand	10 µM	63
N=C(N)c1ccc2cc(OC(=O)c3ccc(N=C(N)N)cc3)ccc2c1	OTUD6B	enzyme activity, inhibitor	10 µM	9
C#Cc1n[nH]c2c(-c3cn(C(C)c4ccccn4)c(=O)[nH]c3=O)cc(F)cc12 (stereo not drawn)	Dual specificity protein kinase CLK1 (CLK1, Homo sapiens, UniProt P49759)	enzyme activity, inhibitor	1 µM	3.7
CNC(=O)[C@H](Cc1ccccc1)NC(=O)[C@H](CC(C)C)[C@H](CSc1cccs1)C(=O)NO	MMP7	enzyme activity, inhibitor	10 nM	94
Cn1c(=O)c2ncnnc2n(C)c1=O	Ubiquitin carboxyl-terminal hydrolase 5 (USP5, Homo sapiens, UniProt P45974)	enzyme activity, inhibitor	17 µM	98
